NR3A LBD binder – modulates the human NR3A ligand-binding domain; Tm shift relative to glycine control, % at 25 µM; AID 1259313; 340,000 tested, 2.5% active; NR3A LBD differential scanning fluorimetry, Tm shift; 0% = protein alone, 100% = glycine-bound protein;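 active means melting temperature shift of at least 10% of the positive control shift, at one fixed dose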
PAFAH1B2 inh – inhibitors of human PAFAH1B2 | P68402 | recombinant PAFAH1B2, FP-rhodamine activity probe, fluorescence polarization | inhibition, % at 3.39 µM | 340,000 tested, 1.2% active | AID 492953;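 active means inhibition above the mean of all tested compounds plus 3 SD, cut at about 24% in these data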;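 further: 0% = enzyme with DMSO and 100% = wells lacking PAFAH1B2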
PAFAH1B3 inh – inhibitors of human PAFAH1B3. recombinant PAFAH1B3, FP-rhodamine probe, fluorescence polarization. inhibition, % at 3.39 µM. 340,000 tested, 0.28% active. AID 492972;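 active means inhibition above the screen-wide average of all tested compounds plus 3 SD, cut at about 25% in these data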;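 further: 0% = enzyme with DMSO only and 100% = wells lacking PAFAH1B3 protein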
Target sequence (Q15102 whole entry, looked up): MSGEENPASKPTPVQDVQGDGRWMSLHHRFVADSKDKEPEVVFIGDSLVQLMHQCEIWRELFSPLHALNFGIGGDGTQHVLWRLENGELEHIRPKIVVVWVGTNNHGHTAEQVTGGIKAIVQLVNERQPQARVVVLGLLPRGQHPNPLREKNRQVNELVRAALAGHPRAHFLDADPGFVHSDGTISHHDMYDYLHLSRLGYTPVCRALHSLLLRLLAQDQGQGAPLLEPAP
pPAFAH FP inh – pPAFAH (human) enzyme inhibition; Q13093; recombinant pPAFAH, FP-rhodamine probe fluorescence polarization; inhibition, % at 3.39 µM; 330,000 tested, 1.5% active; AID 463082;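 active means inhibition above the mean inhibition across the screen plus 3 SD, cut at about 25% in these data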;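 further: inhibitors block binding of the rhodamine activity-based probe so polarization drops; 0% = enzyme with DMSO and 100% = wells lacking pPAFAH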
Target sequence (Q13093 whole entry, looked up): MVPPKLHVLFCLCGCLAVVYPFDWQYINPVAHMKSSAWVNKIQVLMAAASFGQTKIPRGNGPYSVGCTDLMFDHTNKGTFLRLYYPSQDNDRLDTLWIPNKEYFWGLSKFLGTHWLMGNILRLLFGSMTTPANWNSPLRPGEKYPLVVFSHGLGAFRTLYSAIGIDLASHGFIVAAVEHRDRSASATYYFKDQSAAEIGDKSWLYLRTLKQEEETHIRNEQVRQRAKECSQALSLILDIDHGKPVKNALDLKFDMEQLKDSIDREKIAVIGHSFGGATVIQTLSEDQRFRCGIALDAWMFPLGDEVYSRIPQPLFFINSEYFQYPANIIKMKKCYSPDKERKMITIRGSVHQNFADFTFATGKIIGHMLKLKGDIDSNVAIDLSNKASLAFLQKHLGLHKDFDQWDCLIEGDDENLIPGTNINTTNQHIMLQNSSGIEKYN
PAFAH2 inh – PAFAH2 (human) inhibition. inhibition, % at 3.39 µM. 340,000 tested, 0.99% active. Q99487. recombinant PAFAH2, FP-rhodamine activity probe, fluorescence polarization;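 active means inhibition above the mean over all tested compounds plus 3 SD, cut at about 30% in these data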;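 further: inhibitors block probe labeling of enzyme so polarization drops; 0% = enzyme with DMSO and 100% = wells lacking PAFAH2 protein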
UCH37 inh – blocks the human deubiquitinase UCH37; purified proteasome/UCH37, Ub-AMC cleavage fluorescence; inhibition, % (concentration not given with the values); 330,000 tested, 0.33% active; AID 588478;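 active means mean inhibition over replicate wells above about 20%, limit read from the data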;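 further: 0% = compound-free wells with enzyme and 100% = wells lacking proteasome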
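Test system – human UCH37 enzyme supplied as purified proteasome complex · Incubation – 30 min preincubation with enzyme, 25 min cleavage at room temperature · Detection – AMC fluorescence from Ub-AMC cleavage, excitation 355 nm, emission 460 nm · Benchmarks – no-proteasome wells (full inhibition) and compound-free wells (no inhibition)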
Starred values were filed as active, the others as inactive; . = not tested or not shown. Sampled rows, rich in hits. Any-hit rate of the full collection: about 4.8%.

SMILES	NR3A LBD binder	PAFAH1B2 inh	PAFAH1B3 inh	pPAFAH FP inh	PAFAH2 inh	UCH37 inh
CCOC(=O)C1(C(=O)O)NC(=O)CC1c1ccccc1 (centres undefined)	12.1*	4.1	-2.5	1.5	-1.6	0.4
COCCN1Cc2cccc(C(=O)Nc3cccc(OC)c3)c2C1=O	18.7*	4.0	8.1	-0.5	-10.2	1.6
Cc1ccc(S(=O)(=O)N2CCCC(C(=O)NCCC3=CCCCC3)C2)cc1 (centres undefined)	0.2	14.9	4.5	1.3	-1.5	1.2
COc1ccc(/C(N)=N/OC(=O)CC2CCCCC2)cc1OC	0.2	-0.2	-5.5	5.7	-1.9	2.1
O=C(NN=Cc1cc2cc3c(cc2nc1Cl)OCCO3)c1ccccc1O	.	.	.	.	.	-58.1
O=C(NN=Cc1cn(-c2ccccc2)nc1-c1ccc(F)cc1)c1ccc2c(c1)OCO2	.	.	.	.	.	3.2
Cc1ccc(NCC(=O)c2ccccc2)cc1Cl	-2.4	4.1	14.9	2.5	0.1	3.8
CCCCC(=O)Nc1cccc(C(=O)NN=Cc2ccc(OC)cc2OC)c1	.	.	.	.	.	-0.1
CCC(C)NC(=O)c1ccc(CS(=O)(=O)Cc2ccc(Cl)cc2)o1 (centres undefined)	-2.8	7.0	12.2	25.5*	5.0	5.1
O=S1(=O)CCC(=NNc2ccccn2)c2cc(F)ccc21	.	.	.	.	.	10.6
CCCC(=O)Nc1sc(-c2ccccc2)c(-c2ccccc2)c1C(=O)O	-2.3	42.4*	-0.8	6.2	5.1	-0.6
CN=c1scc(C)n1N=Cc1ccc(O)cc1	.	.	.	.	.	7.3
COC(=O)C1=C(C)N(C)C(C)=C(C(=O)OC)C1c1ccsc1	12.2*	0.7	4.6	-2.4	0.9	5.5
Cc1nnc(NC(=O)CC23CC4CC(CC(C4)C2)C3)s1	-2.5	27.9*	6.7	2.6	3.2	4.8
Cn1c(=O)c(C#N)c(-c2ccc(F)cc2)c2cc(C(=O)c3cc(Cl)cc(Cl)c3O)cnc21	11.9*	6.6	7.7	26.2*	13.9	7.7
Cc1cc(Cl)ccc1OCC(=O)NNC(=O)C1CCN(c2ncnc3sc(C)c(C)c23)CC1	-3.5	5.9	8.9	10.5	0.6	2.0
CC(C)COc1cccc(-c2cc(C(=O)NN=Cc3ccncc3)c3ccccc3n2)c1	.	.	.	.	.	2.7
CN(C)C=Nc1ncn(-c2ncc(C(F)(F)F)cc2Cl)n1	.	.	.	.	.	1.3
Cc1ccc(OCC(=O)NN=C2CCOc3c(C)cccc32)cc1	.	.	.	.	.	2.4
CC(C)c1c(C(=O)N/N=C/c2ccc(C(F)(F)F)cc2)nnn1-c1nonc1N	27.6*	0.5	1.8	-24.8	-5.0	.
Cc1ccc(S(=O)(=O)NC(Cc2ccccc2)C(=O)NN)cc1 (centres undefined)	-1.4	8.6	11.9	-7.6	2.5	1.8
CC12CCC(C(=O)Nc3ccccc3Br)(CC1=NO)C2(C)C (centres undefined)	.	.	.	.	.	4.6
Cc1cccc2c(N)c3c(nc12)N(C)CC3	16.4*	5.0	9.0	-1.1	0.2	.
O=S(=O)(c1ccc(SCc2ccc(Cl)cc2)nc1)N1CCCC1	-4.3	25.8*	5.8	-0.6	1.8	5.4
Cn1ccnc1COc1ccc(C=NO)cc1	.	.	.	.	.	2.5
SMILES	NR3A LBD binder	PAFAH1B2 inh	PAFAH1B3 inh	pPAFAH FP inh	PAFAH2 inh	UCH37 inh
CCOc1ccc(NC(=O)c2ccc(NS(=O)(=O)c3cccc4cccnc34)cc2)cc1	17.4*	-0.4	2.1	.	1.8	.
Clc1nccnc1N/N=C/c1ccc(Br)cc1	2.5	0.2	6.9	-1.6	3.3	.
COCCCn1c(SCc2ccc(OC)cc2)nc2cc(OC)c(OC)cc2c1=N	-12.1	6.9	11.9	25.4*	4.7	-3.5
NC(=S)N/N=C/c1ccc(C(F)(F)F)cc1	19.1*	0.2	-0.7	4.4	0.1	.
O=C(Nc1ccccc1)Nc1cc(OCC(F)(F)F)cc(OCC(F)(F)F)c1	40.7*	-36.9	-87.2	.	-66.2	4.9
COc1cc(CNc2ccc(N3CCCC3)cc2)ccc1OCc1ccccc1	-10.8	2.0	18.4	29.3*	6.1	2.5
O=[N+]([O-])c1ccc2c(c1)-c1ccccc1C2=NO	-0.2	6.2	9.8	.	1.9	.
CC(C)(C)c1ccc(/C=C/C(=O)NC2=NCCS2)cc1	12.2*	3.7	0.2	1.5	9.8	6.6
Cc1ccc(C)c(NS(=O)(=O)c2ccc3c(c2)Cc2cc(S(=O)(=O)Nc4cc(C)ccc4C)ccc2-3)c1	18.0*	-0.2	3.7	9.9	-3.6	4.5
COc1cccc(OC)c1C(=O)Nc1ccc2nc(C)c(C)nc2c1	0.5	-1.6	8.6	4.6	-2.7	-24.7
Cc1ccccc1-c1nc(-c2ccc(NC(=O)c3ccc4c(c3)OCO4)cc2)no1	33.8*	-20.3	-39.4	-2.6	-57.9	-0.6
Cc1cc(C)cc(-n2nnc(C(=O)NCc3ccc(Cl)cc3)c2N)c1	32.1*	10.2	8.3	0.6	1.1	3.3
O=C(CSc1nc2ccccc2s1)CSc1nc2ccccc2s1	-2.0	-6.6	4.0	26.8*	-5.9	1.7
CCn1cc(C=NNC(=O)c2ccc(C#N)cc2F)c2ccccc21	.	.	.	.	.	7.2
O=C(NN=Cc1ccc(O)cc1)c1ccc(NC(=O)c2ccccc2Br)cc1	.	.	.	.	.	3.2
COC(=O)c1ccc(NC(=O)c2ccc3c(c2)OCO3)cc1	-14.6	2.0	4.9	0.3	-0.7	-0.8
CCN(CC)S(=O)(=O)c1cccc(-c2n[nH]c(=S)n2N=Cc2ccc(C(=O)OC)cc2)c1	.	.	.	.	.	-1.3
COc1ccc(-c2n[nH]c(C)c2-c2ccc(Cl)cc2)c(O)c1	10.4*	6.9	9.8	17.6	-4.1	1.4
CN(C)c1ccc(C=NNC(=O)c2nnn(-c3nonc3N)c2CN(C)c2ccccc2)cc1	.	.	.	.	.	-19.9
Cc1ccc(-c2ccc(/C=C/C(=O)c3ccccc3)o2)cc1	-9.5	-3.4	2.9	17.4	-4.2	-4.6
O=C(O)c1ccccc1NN=Cc1cc(Br)cc(Br)c1O	.	.	.	.	.	8.7
COc1cccc(NC(=O)CN(C)CC(=O)NCC(=O)Nc2ccc(F)cc2)c1	18.8*	3.0	9.2	0.1	8.3	-1.8
CC1=NN(c2ccc(C(=O)O)cc2)C(=O)/C1=C\c1ccc(OC(=O)c2cccs2)cc1	13.8*	4.2	3.5	4.7	5.4	6.8
CCN(CC)CCC(c1cc(OC)c(OC)c(OC)c1)c1c(OC)cc(OC)c2ccc(=O)oc12 (centres undefined)	12.9*	0.0	3.4	1.4	3.2	4.7
O=C(CNS(=O)(=O)c1ccc(Br)s1)NCCc1ccc(Cl)cc1	-4.5	29.3*	1.3	-0.3	-0.6	1.7
Cc1sc(NC(=O)CCCC(=O)O)c(C(N)=O)c1-c1ccccc1	2.0	-1.8	-0.8	0.6	1.8	6.1

Source: PubChem BioAssay
